Sampled rows, rich in hits. Any-hit rate of the full collection: about 4.3%.
TAAR1 ag: human TAAR1 agonism; CHO RD-HGA16 TAAR1, Fluo-8 calcium fluorescence; vehicle wells 0%, saturating PEA agonist 100%; 360,000 tested, 0.99% active; activation, % at 3 µM; AID 624467; Q96RJ0;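 active means activation above the mean activation of all test compounds in the run plus 3 SD, cut at about 38% in these data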
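Repeats: no replicates (n 1) | Material: CHO-derived RD-HGA16 cells with stable Gα16 and human TAAR1 | Technique: Kinetic Fluo-8 calcium fluorescence | Schedule: 17-24 h seeding, 75 min 37 °C dye, 30 min RT | Evaluation: % activation from peak over basal fluorescence ratio, DMSO-to-PEA scaled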
MC4R ag barr: agonists of human melanocortin 4 receptor (MC4R) beta-arrestin | U2OS MC4R beta-arrestin complementation, luminescence; percent of melanotan II response, DMSO zero | P32245 | activation, % at 8.9 µM | AID 540308 | 360,000 tested, 0.98% active;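 active means activation above a per-plate cutoff, the mean activation of sample wells on that plate plus 3 SD, cut at about 8% in these data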
Target sequence (P32245 whole entry, looked up): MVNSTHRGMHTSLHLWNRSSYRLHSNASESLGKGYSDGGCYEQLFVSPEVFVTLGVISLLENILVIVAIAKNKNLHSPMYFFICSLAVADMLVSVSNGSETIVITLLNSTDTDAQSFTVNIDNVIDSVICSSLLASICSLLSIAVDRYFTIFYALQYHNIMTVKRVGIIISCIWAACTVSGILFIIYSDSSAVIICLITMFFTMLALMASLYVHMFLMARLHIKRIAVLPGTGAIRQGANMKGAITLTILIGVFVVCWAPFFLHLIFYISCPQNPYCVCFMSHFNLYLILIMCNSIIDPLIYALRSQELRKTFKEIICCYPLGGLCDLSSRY
B2AR ag: activates human beta-2 adrenergic receptor causing internalization | P07550 | Am2.2-beta2AR cells, FAP receptor internalization, flow cytometry | response, % (concentration not given with the values) | 340,000 tested, 0.43% active | AID 504454;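 active means response above a set limit, near 3 SD of response in nonfluorescent compounds, cut at about 42% in these data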
Target sequence (P07550 whole entry, looked up): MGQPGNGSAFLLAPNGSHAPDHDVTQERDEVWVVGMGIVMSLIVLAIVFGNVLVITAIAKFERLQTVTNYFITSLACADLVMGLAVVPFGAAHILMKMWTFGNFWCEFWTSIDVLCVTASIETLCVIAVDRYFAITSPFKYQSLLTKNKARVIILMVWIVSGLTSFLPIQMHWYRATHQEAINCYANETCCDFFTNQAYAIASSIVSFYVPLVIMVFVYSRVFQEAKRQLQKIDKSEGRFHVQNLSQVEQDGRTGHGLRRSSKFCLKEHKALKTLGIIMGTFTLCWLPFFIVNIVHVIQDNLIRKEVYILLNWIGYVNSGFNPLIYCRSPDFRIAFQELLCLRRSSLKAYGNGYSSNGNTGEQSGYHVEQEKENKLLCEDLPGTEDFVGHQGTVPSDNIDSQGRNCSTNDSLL
MC4R antagonist: antagonists of human melanocortin 4 receptor (MC4R). AID 540295. MC4R-expressing cells, MTII-stimulated cAMP, LANCE TR-FRET. inhibition, % at 6.5 µM. 360,000 tested, 0.48% active;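 active means inhibition above its plate's cutoff, the mean of tested wells on that plate plus 3 SD, cut at about 29% in these data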;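 further: 0% = Melanotan II alone and 100% = Melanotan II plus saturating MCL0020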
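Assay system: human MC4R-expressing U2OS cells; reagent: Melanotan II stimulation of cells; dosing: 6.5 µM single dose; timing: compound 30 min, challenge 1 h, detection 1 h; signal: TR-FRET cAMP assay; replicates: one well per compound, no replicates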
m5-HT2A agonist: mouse HTR2A agonism via beta-arrestin recruitment | P35363 | CHO-K1 mHTR2A beta-arrestin complementation, luminescence; percent of 30 µM serotonin response | activation, % at 7.6 µM | 360,000 tested, 0.66% active | AID 624169;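 active means activation above a run cutoff, the mean activation of all tested compounds plus 3 SD, cut at about 14% in these data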;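 further: 0% = plate median of compound wells and 100% = 30 µM serotonin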
TAAR1 antagonist: antagonists of human TAAR1 | Q96RJ0 | inhibition, % at 3 µM | CHO RD-HGA16 TAAR1, Fluo-8 calcium fluorescence, antagonist | 360,000 tested, 1.5% active;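 active means inhibition above a per-plate cutoff, the mean inhibition of test compounds on that plate plus 3 SD, cut at about 49% in these data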;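 further: 0% = DMSO plus EC80 beta-PEA response and 100% = DMSO alone without agonist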
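Test system: RD-HGA16 CHO cells with stable hTAAR1 and Gα16 / Probe or stimulus: EC80 β-phenethylamine stimulus / Times: seeding 17-24 h prior, 75-min 37 °C, 30-min RT dye loading / Detection: Fluo-8 calcium-sensitive fluorescence / Read-out basis: % inhibition scaled between DMSO and EC80 PEA controls / Repeats: singlicate, one well per test compound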
TAAR1 ag confirm: confirmation of human TAAR1 agonists; shares compounds with TAAR1 ag; CHO RD-HGA16 TAAR1, Fluo-8 calcium fluorescence; scaled: DMSO 0%, maximal phenethylamine 100%; activation, % at 3 µM; 2,400 tested, 82% active; AID 651783;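 active means activation above a cutoff set at the run's mean compound activation plus 3 SD, cut at about 39% in these data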
Ga16 nonsel ag: nonselective agonism, TAAR1 counter-screen. CHO-Ga16 parental, Fluo-8 calcium fluorescence; normalized to maximal ATP response, DMSO zero. activation, % at 3 µM. shares compounds with TAAR1 ag. 2,400 tested, 50% active;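 active means activation above the run cutoff, the mean activation over all tested wells plus 3 SD, cut at about 12% in these data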;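 further: 0% = DMSO wells and 100% = maximal ATP response on the peak over basal ratio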
TAAR1 desens: counter-screen for human TAAR1 agonists: agonists that desensitize TAAR1 | shares compounds with TAAR1 ag | CHO RD-HGA16 hTAAR1, Fluo-8 calcium, beta-PEA response inhibition | inhibition, % at 3 µM | 2,400 tested, 46% active;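 active means inhibition above the run cutoff, the mean inhibition of all test compounds plus 3 SD, cut at about 49% in these data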;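 further: beta-PEA stimulus applied at its EC80; loss of beta-PEA calcium signal after compound pretreatment read as receptor desensitization; 0% = DMSO with beta-PEA at EC80 and 100% = DMSO alone without agonist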
Ga16 antag count: counter-screen for TAAR1 agonists: nonselective Ga16 antagonists. shares compounds with TAAR1 ag. inhibition, % at 3 µM. CHO-Ga16 ATP-induced calcium, Fluo-8 fluorescence. 2,400 tested, 39% active;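 active means inhibition above the plate's mean compound inhibition plus 3 SD, computed per plate, cut at about 22% in these data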;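 further: 0% = EC80 ATP with DMSO and 100% = DMSO wells without ATP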
An asterisk follows results filed as active; · = not tested or not shown.

SMILES	TAAR1 ag	MC4R ag barr	B2AR ag	MC4R antagonist	m5-HT2A agonist	TAAR1 antagonist	TAAR1 ag confirm	Ga16 nonsel ag	TAAR1 desens	Ga16 antag count
Nc1cc(N)nc(SCC(=O)N2CCCCC2)n1	8.0	1.3	8.9	-2.6	-3.7	13.2	·	·	·	·
CSCCC(NC(=O)c1ccccc1Cl)C(=O)N(C)Cc1cccs1 (configuration not stated)	4.8	-0.8	7.2	9.5	6.9	-7.7	·	·	·	·
Cc1[nH]c2ccccc2c1/C=N/NC(=O)C1CC1(c1ccccc1)c1ccccc1 (configuration not stated)	3.4	-0.4	4.2	11.1	1.7	11.4	·	·	·	·
O=C(Nc1ncc(S(=O)(=O)c2ccc([N+](=O)[O-])cc2)s1)c1ccccc1F	100.6*	-0.7	4.3	8.1	-0.2	59.4*	109.7*	60.7*	83.7*	51.5*
COC(=O)[C@@]12C[C@@H](CC(=O)N3CCCC3)C(=O)N(Cc3ccco3)C1=CCC(C)(C)C2	1.1	·	·	·	2.1	-0.8	·	·	·	·
O=C(CSc1ccccn1)Nc1ccc2c(c1)OCO2	3.2	1.4	5.6	2.6	3.4	-32.1	·	·	·	·
CCCCCN=C(C)c1c(O)c2ccccc2oc1=O	58.0*	-0.5	-11.4	2.7	1.6	16.3	58.3*	1.6	11.7	2.3
CC(C)c1ccc(-c2c(NCCc3ccccc3)c(=O)c2=O)cc1	49.1*	1.1	2.4	-4.6	-4.1	-4.0	37.0	1.9	13.2	9.1
COc1ccc(-c2noc(CCC(=O)NCCc3ccccc3)n2)cc1	50.8*	-3.2	-7.3	10.8	1.5	-1.0	62.3*	4.2	31.5	9.9
O=C(Nc1nnc(-c2ccccc2)o1)c1ccc(Cl)cc1	76.3*	-1.5	17.1	1.4	5.8	24.8	18.7	16.3*	7.8	14.5
CC(=O)N1CCN(c2ccc(N3CCN(C(C)=O)[C@@H](C)C3)c(C)c2)[C@@H](C)C1	0.2	·	·	·	·	4.0	·	·	·	·
CC(=O)n1cc([C@H]2C=C(C(=O)NCc3ccccc3)O[C@@H](OCc3ccc(CO)cc3)C2)c2ccccc21	16.4	-1.2	8.9	13.4	1.7	47.6	·	·	·	·
CCCCC(=O)Nc1ccc(C(=O)Nc2ccc(OC)cc2[N+](=O)[O-])cc1	99.2*	-0.3	-9.2	-2.0	-0.6	76.2*	18.4	3.8	26.5	20.2
O=C1C=C(c2ccc(CO)cc2)C[C@@H](c2ccc3c(c2)OCO3)C1	10.0	-2.2	-3.0	10.4	-3.6	35.6	·	·	·	·
COc1ccc(OC)c(/C=C2/Sc3ccccc3C2=O)c1	73.6*	9.5*	-30.5	8.9	-1.6	61.4*	22.7	28.6*	44.9	50.3*
CCC1CCc2sc(C(=O)NCC(c3ccc(OC)cc3)N3CCCC3)cc2C1 (configuration not stated)	46.3*	4.2	22.4	3.6	-16.6	-21.9	42.3*	5.1	19.9	15.6
CN(CC(=O)Nc1ccccc1C(F)(F)F)Cc1c(O)ccc2ccccc12	65.5*	2.2	4.3	-2.8	5.7	-5.5	30.2	5.2	4.2	10.7
OC(CCCC(O)c1ccccc1)c1ccccc1 (configuration not stated)	1.5	-1.1	-1.8	3.8	9.9	11.0	·	·	·	·
CCOC(=O)c1ccc(NC(=S)N2CCSC2c2ccc(Cl)cc2)cc1 (configuration not stated)	122.6*	3.3	17.6	2.0	1.0	105.2*	136.5*	93.7*	105.9*	79.6*
Cc1ccc(CN2CCNC(=O)C2CC(=O)N(C)CCc2ccccc2)cc1 (configuration not stated)	59.2*	4.5	1.7	16.0	-1.5	-10.8	77.7*	0.4	37.1	0.4
N#Cc1ccccc1NC(=O)CC1c2ccccc2Oc2ccccc21	67.4*	7.0	1.4	-2.7	-0.4	80.9*	105.6*	52.0*	99.7*	58.4*
COc1cccc(C(c2sc3ncnn3c2O)N2CCc3ccccc3C2)c1 (configuration not stated)	73.0*	0.1	-5.5	4.4	-3.2	-22.0	81.8*	2.3	46.4	11.0
OC[C@H]1OC(O)[C@H](O)[C@@H]1O (some centres not stated)	0.2	-1.4	-0.7	5.5	-0.3	2.6	·	·	·	·
CC(=O)c1c(C)[nH]c(C(=O)OCC(=O)Nc2cc(S(=O)(=O)N3CCCC3)ccc2Cl)c1C	36.9	-0.4	-6.4	6.6	6.6	13.3	·	·	·	·
O=C(CCS(=O)(=O)c1ccc2c(c1)NC(=O)CS2)NCCc1ccccc1	67.8*	-0.3	7.8	-1.1	-8.7	25.5	67.6*	-0.1	35.4	10.6
SMILES	TAAR1 ag	MC4R ag barr	B2AR ag	MC4R antagonist	m5-HT2A agonist	TAAR1 antagonist	TAAR1 ag confirm	Ga16 nonsel ag	TAAR1 desens	Ga16 antag count
Cc1[nH]c2ccccc2c1CC(=O)Nc1ccc(Nc2cccnc2)c(-c2ccc(OC(F)(F)F)cc2)c1	3.5	·	·	·	·	-2.3	·	·	·	·
O=C(CSc1ncnc2c1nnn2Cc1ccccc1F)NCC1CCCO1 (configuration not stated)	0.6	-2.1	3.0	15.9	-6.2	-6.4	·	·	·	·
Brc1ccc(-c2csc(N3CCC(c4ccccc4)C3)n2)cc1 (configuration not stated)	11.5	-1.4	5.6	10.1	2.6	1.1	·	·	·	·
Cc1cc(C)n2nc(SCC(=O)NC3CCCCC3)nc2n1	1.2	-2.7	-13.0	5.5	-3.2	1.8	·	·	·	·
COc1ccc(C(=O)NC(=S)NNC(=O)c2ccccc2C)cc1	169.6*	-1.8	1.0	0.2	-10.5	92.3*	143.0*	104.6*	97.9*	74.8*
O=C(NCCc1ccccc1)c1ncn[nH]1	10.3	-2.3	2.6	1.2	-2.5	-6.1	·	·	·	·
O=C(Nc1cccnc1)c1ccc(Cl)c(Cl)c1	47.4*	1.1	-3.7	7.5	4.7	10.2	40.8*	41.7*	15.0	11.6
COc1ccc(NC(=O)CSc2nc3nc(C)cc(C)c3c(=O)[nH]2)cc1OC	3.7	-2.2	13.4	-4.9	-2.1	-9.3	·	·	·	·

Screens (PubChem)
